Measured values reported in ChEMBL document CHEMBL3120102, “Structure-based design, synthesis and biological evaluation of novel anthra[1,2-d]imidazole-6,11-dione homologues as potential antitumor agents” (2013).

Tests used:
[1] = system: SN12C; experiment: Cytotoxicity against human SN12C cells assessed as growth inhibition after 48 hrs by SRB assay; type: functional; conditions: for CC50: read-out: LC50 (the source's name)
How it was run: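 NCI 60-cell-line screen, two stages. Five-dose testing at […]. Cellular protein measured by sulforhodamine B colorimetry after 48 h drug exposure. A time-zero control and drug-free plates are used to derive GI50, TGI and LC50 from dose-response curves plotted as log10 concentration per cell line.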

[2] = system: T47D; experiment: Cytotoxicity against human T47D cells assessed as cell growth at 10 uM after 48 hrs by SRB assay; type: functional; conditions: read-out: Activity
How it was run: (§1)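 First stage of the NCI 60 human tumour cell line screen, with each compound tested at a single dose of 10. Cellular protein measured by sulforhodamine B colorimetry after 48 h drug exposure. Growth is calculated against a time-zero cell control and against plates not exposed to drug.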

[3] = system: PC-3; experiment: Cytotoxicity against human PC3 cells assessed as cell growth at 10 uM after 48 hrs by SRB assay; type: functional; conditions: PC-3, 48 h, read-out: Activity
How it was run: (§2)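 First stage of the NCI 60 human tumour cell line screen: a single dose is tested against every line. Cell growth is read as cellular protein by sulforhodamine B colorimetry after 48 h of drug exposure, with reference to a time-zero control and to untreated plates.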

[4] = Cytotoxicity against human UO31 cells assessed as cell growth at 10 uM after 48 hrs by SRB assay; type: functional; conditions: UO-31, 48 h, read-out: Activity; how it was run: as §1
[5] = system: TK-10; experiment: Cytotoxicity against human TK10 cells assessed as cell growth at 10 uM after 48 hrs by SRB assay; type: functional; conditions: TK-10, 48 h, read-out: Activity; how it was run: as §1
[6] = system: ACHN; experiment: Cytotoxicity against human ACHN cells assessed as cell growth at 10 uM after 48 hrs by SRB assay; type: functional; conditions: read-out: Activity
[7] = Cytotoxicity against human NCI-ADR-RES cells assessed as cell growth at 10 uM after 48 hrs by SRB assay; type: functional; conditions: read-out: Activity; how it was run: as §2
[8] = system: SK-MEL-5; experiment: Cytotoxicity against human SK-MEL-5 cells assessed as cell growth at 10 uM after 48 hrs by SRB assay; type: functional; conditions: SK-MEL-5, 48 h, read-out: Activity; how it was run: as §2
[9] = system: SK-MEL-2; experiment: Cytotoxicity against human SK-MEL-2 cells assessed as cell growth at 10 uM after 48 hrs by SRB assay; type: functional; conditions: SK-MEL-2, 48 h, read-out: Activity; how it was run: as §2
[10] = system: Malme-3M; experiment: Cytotoxicity against human MALME-3M cells assessed as cell growth at 10 uM after 48 hrs by SRB assay; type: functional; conditions: read-out: Activity
[11] = system: SNB-19; experiment: Cytotoxicity against human SNB19 cells assessed as cell growth at 10 uM after 48 hrs by SRB assay; type: functional; conditions: SNB-19, 48 h, read-out: Activity; how it was run: as §1
[12] = system: SF-539; experiment: Cytotoxicity against human SF539 cells assessed as cell growth at 10 uM after 48 hrs by SRB assay; type: functional; conditions: SF-539, 48 h, read-out: Activity; how it was run: as §2
[13] = system: SF-295; experiment: Cytotoxicity against human SF295 cells assessed as cell growth at 10 uM after 48 hrs by SRB assay; type: functional; conditions: SF-295, 48 h, read-out: Activity; how it was run: as §2
[14] = system: SW-620; experiment: Cytotoxicity against human SW620 cells assessed as cell growth at 10 uM after 48 hrs by SRB assay; type: functional; conditions: SW-620, 48 h, read-out: Activity; how it was run: as §1
[15] = system: KM12; experiment: Cytotoxicity against human KM12 cells assessed as cell growth at 10 uM after 48 hrs by SRB assay; type: functional; conditions: KM12, 48 h, read-out: Activity
[16] = system: HCT-15; experiment: Cytotoxicity against human HCT15 cells assessed as cell growth at 10 uM after 48 hrs by SRB assay; type: functional; conditions: HCT-15, 48 h, read-out: Activity
[17] = system: COLO 205; experiment: Cytotoxicity against human COLO205 cells assessed as cell growth at 10 uM after 48 hrs by SRB assay; type: functional; conditions: COLO 205, 48 h, read-out: Activity
[18] = system: NCI-H522; experiment: Cytotoxicity against human NCI-H522 cells assessed as cell growth at 10 uM after 48 hrs by SRB assay; type: functional; conditions: NCI-H522, 48 h, read-out: Activity; how it was run: as §2
[19] = system: NCI-H460; experiment: Cytotoxicity against human NCI-H460 cells assessed as cell growth at 10 uM after 48 hrs by SRB assay; type: functional; conditions: NCI-H460, 48 h, read-out: Activity; how it was run: as §2
[20] = system: NCI-H322M; experiment: Cytotoxicity against human NCI-H322M cells assessed as cell growth at 10 uM after 48 hrs by SRB assay; type: functional; conditions: read-out: Activity; how it was run: as §2
[21] = system: NCI-H23; experiment: Cytotoxicity against human NCI-H23 cells assessed as cell growth at 10 uM after 48 hrs by SRB assay; type: functional; conditions: NCI-H23, 48 h, read-out: Activity; how it was run: as §2
[22] = system: NCI-H226; experiment: Cytotoxicity against human NCI-H226 cells assessed as cell growth at 10 uM after 48 hrs by SRB assay; type: functional; conditions: NCI-H226, 48 h, read-out: Activity; how it was run: as §2
[23] = system: HOP-62; experiment: Cytotoxicity against human HOP62 cells assessed as cell growth at 10 uM after 48 hrs by SRB assay; type: functional; conditions: HOP-62, 48 h, read-out: Activity
How it was run: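 NCI 60-cell-line screen, first stage: compound at a single dose of […] (unit as printed) for 48 h. Cellular protein was measured by sulforhodamine B colorimetry. Growth was determined using a time-zero cell control and plates not exposed to drug.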

[24] = system: A549; experiment: Cytotoxicity against human A549 cells assessed as cell growth at 10 uM after 48 hrs by SRB assay; type: functional; conditions: A549, 48 h, read-out: Activity
[25] = system: SR; experiment: Cytotoxicity against human SR cells assessed as cell growth at 10 uM after 48 hrs by SRB assay; type: functional; conditions: read-out: Activity; how it was run: as §1
[26] = biological target: Telomerase reverse transcriptase (Homo sapiens) (UniProt O14746); experiment: Inhibition of human tert transcriptional activity assessed as SEAP activity at 10 uM after 24 hrs by SEAP reporter assay; design: scale not given: the % may be the effect or the level left
How it was run: (§3)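 Reporter assay for hTERT transcriptional activity using secreted alkaline phosphatase. About 2 × 10³ cells per well were grown for 24 h at 37 °C, then given fresh medium. Buffer was added to the medium: 2 M diethanolamine, 1 mM MgCl2 and 20 mM L-homoarginine. p-Nitrophenyl phosphate was added to 12 mM final. The rate of absorbance increase was read at 405 nm.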

[27] = biological target: Telomerase reverse transcriptase (Homo sapiens) (UniProt O14746); experiment: Inhibition of human tert transcriptional activity assessed as SEAP activity at 1 uM after 24 hrs by SEAP reporter assay; design: scale not given: the % may be the effect or the level left; how it was run: as §3
[28] = Cytotoxicity against human H1299 cells assessed as cell viability at 100 uM after 48 hrs by MTT assay; type: functional; conditions: NCI-H1299, 48 h, read-out: Activity
How it was run: (§4)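 About 2×10³ H1299 cells per well were grown for 24 h at 37 °C in 5% CO2. Compound was dissolved in DMSO immediately before use, diluted in complete medium and left on cells for 48 h. MTT was then added for 4 h at 37 °C, followed by SDS/DMF lysis buffer for 16 h at 37 °C. Absorbance was read at 550 nm.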

[29] = Cytotoxicity against human H1299 cells assessed as cell viability at 10 uM after 48 hrs by MTT assay; type: functional; conditions: NCI-H1299, 48 h, read-out: Activity; how it was run: as §4

Chain of Telomerase reverse transcriptase (Homo sapiens) (O14746 whole entry): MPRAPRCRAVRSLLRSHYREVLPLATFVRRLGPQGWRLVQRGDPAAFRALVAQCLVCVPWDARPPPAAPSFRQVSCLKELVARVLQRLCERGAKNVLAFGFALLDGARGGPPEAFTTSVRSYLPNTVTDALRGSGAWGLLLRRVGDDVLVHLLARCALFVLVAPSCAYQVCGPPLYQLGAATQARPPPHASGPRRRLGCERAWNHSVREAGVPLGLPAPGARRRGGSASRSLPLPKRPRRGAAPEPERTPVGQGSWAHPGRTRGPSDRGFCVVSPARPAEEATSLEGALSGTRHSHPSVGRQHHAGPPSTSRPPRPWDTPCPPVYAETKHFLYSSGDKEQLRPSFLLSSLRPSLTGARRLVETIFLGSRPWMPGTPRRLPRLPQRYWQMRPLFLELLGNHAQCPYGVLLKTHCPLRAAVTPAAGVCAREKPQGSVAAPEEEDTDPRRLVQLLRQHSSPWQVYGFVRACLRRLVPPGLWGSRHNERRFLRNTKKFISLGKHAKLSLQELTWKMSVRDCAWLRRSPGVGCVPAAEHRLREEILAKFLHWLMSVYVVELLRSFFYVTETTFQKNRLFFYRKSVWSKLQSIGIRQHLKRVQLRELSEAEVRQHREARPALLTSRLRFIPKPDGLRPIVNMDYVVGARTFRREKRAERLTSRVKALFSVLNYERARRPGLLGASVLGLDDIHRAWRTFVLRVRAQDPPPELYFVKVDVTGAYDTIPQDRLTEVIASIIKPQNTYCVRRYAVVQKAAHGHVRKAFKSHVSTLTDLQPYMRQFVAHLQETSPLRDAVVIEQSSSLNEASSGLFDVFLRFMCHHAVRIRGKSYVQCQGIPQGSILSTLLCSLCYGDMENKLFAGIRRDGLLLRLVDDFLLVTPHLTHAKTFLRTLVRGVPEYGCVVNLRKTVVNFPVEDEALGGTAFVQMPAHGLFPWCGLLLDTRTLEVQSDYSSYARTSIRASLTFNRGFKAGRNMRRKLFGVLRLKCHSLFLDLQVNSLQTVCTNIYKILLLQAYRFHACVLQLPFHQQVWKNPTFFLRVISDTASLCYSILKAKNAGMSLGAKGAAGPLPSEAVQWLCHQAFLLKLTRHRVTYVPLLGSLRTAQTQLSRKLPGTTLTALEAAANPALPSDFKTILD

SMILES	growth at 10 µM [2] [%]	growth at 10 µM [3] [%]	growth at 10 µM [4] [%]	growth at 10 µM [5] [%]	growth at 10 µM [6] [%]	growth at 10 µM [7] [%]	growth at 10 µM [8] [%]	growth at 10 µM [9] [%]	growth at 10 µM [10] [%]	growth at 10 µM [11] [%]	growth at 10 µM [12] [%]	growth at 10 µM [13] [%]	growth at 10 µM [14] [%]	growth at 10 µM [15] [%]	growth at 10 µM [16] [%]	growth at 10 µM [17] [%]	growth at 10 µM [18] [%]	growth at 10 µM [19] [%]	growth at 10 µM [20] [%]	growth at 10 µM [21] [%]	other results
CCCSc1nc2ccc3c(c2[nH]1)C(=O)c1ccccc1C3=O	53.7	66.8	24.5	35.5	27.2	50.2	78.5	79.3	88.2	92	24	37.2	104	55.2	67.7	103	72.4	68.1	76	69.8	GI50 [1]: 14 µM; TGI [1]: > 100 µM; growth inhibition (GI) [1]: Dose-dependent effect; CC50 [1]: > 100 µM; growth at 10 µM [22]: 50.2%; growth at 10 µM [23]: 59.1%; growth at 10 µM [24]: 59.1%; growth at 10 µM [25]: 71%; Activity [26]: 94%; Activity [27]: 103%; viability at 100 µM [28]: 12%; viability at 10 µM [29]: 78%
CCSc1nc2ccc3c(c2[nH]1)C(=O)c1ccccc1C3=O	30.8	53.8	49.2	74.1	37.6	85.7	63.9	81.7	63.3	87.9	58.6	101	84.5	68.3	32.3	71.8	78.6	38.8	33.4	87.4	GI50 [1]: 10.3 µM; TGI [1]: > 100 µM; growth inhibition (GI) [1]: Dose-dependent effect; CC50 [1]: > 100 µM; growth at 10 µM [22]: 62.1%; growth at 10 µM [23]: 95.6%; growth at 10 µM [24]: 101%; growth at 10 µM [25]: 129%; Activity [26]: 90%; Activity [27]: 100%; viability at 100 µM [28]: 73%; viability at 10 µM [29]: 127%
CN(C)CCCSc1nc2ccc3c(c2[nH]1)C(=O)c1ccccc1C3=O	45.8	36.7	25.5	31.7	24.3	54.3	62.5	80	88.2	79.7	57.5	76	26.4	20.4	36.3	62	69.3	23.2	70.8	53.8	GI50 [1]: 3.26 µM; TGI [1]: 16.5 µM; growth inhibition (GI) [1]: Dose-dependent effect; CC50 [1]: 40.6 µM; growth at 10 µM [22]: 74.1%; growth at 10 µM [23]: 52%; growth at 10 µM [24]: 51.6%; growth at 10 µM [25]: 3.09%; Activity [26]: 86%; Activity [27]: 100%; viability at 100 µM [28]: 22%; viability at 10 µM [29]: 79%
O=C1c2ccccc2C(=O)c2c1ccc1nc3n(c21)CCS3	73.1	93.9	45.8	58.8	59.4	84.1	65.9	99.9	87.6	74.5	74.1	78.6	69.3	84.9	57.1	95.2	80.6	59.5	72.1	84.3	growth at 10 µM [22]: 80.5%; growth at 10 µM [23]: 85.3%; growth at 10 µM [24]: 81.2%; growth at 10 µM [25]: 60.6%; Activity [26]: 53%; Activity [27]: 107%; viability at 100 µM [28]: 99%; viability at 10 µM [29]: 128%
O=C1c2ccccc2C(=O)c2c1ccc1[nH]c(=S)[nH]c21	81.9	78.8	97.8	112	96.2	110	86.7	134	87.5	91.3	91.3	118	97.6	102	83.8	104	96.1	98.6	96.3	113	growth at 10 µM [22]: 83.7%; growth at 10 µM [23]: 96.7%; growth at 10 µM [24]: 118%; growth at 10 µM [25]: 125%; Activity [26]: 100%; Activity [27]: 97%; viability at 100 µM [28]: 54%; viability at 10 µM [29]: 99%
O=C1c2ccccc2C(=O)c2c1ccc1nc(SCCN3CCCC3)[nH]c21	83.1	6.9	21.2	36.9	34.6	53.7	78.5	107	112	60.5	62.2	76.9	22.8	19.6	40.4	17.1	81.5	34.1	73.2	66.9	GI50 [1]: 5.96 µM; TGI [1]: 19.6 µM; growth inhibition (GI) [1]: Dose-dependent effect; CC50 [1]: 46.1 µM; growth at 10 µM [22]: 88.1%; growth at 10 µM [23]: 73.7%; growth at 10 µM [24]: 35.5%; growth at 10 µM [25]: 20.2%; Activity [26]: 98%; Activity [27]: 102%; viability at 100 µM [28]: 21%; viability at 10 µM [29]: 89%
